# From ChEMBL document CHEMBL2062428, “Cyclooxygenase-1-selective inhibitors based on the (E)-2'-des-methyl-sulindac sulfide scaffold” (J Med Chem, 2012)
# Active and inactive are the calls of the source. No cut-off for these calls is given here.
# Columns and labels:
# [1] = molecular target: T1, Prostaglandin G/H synthase 1 (Ovis aries) (UniProt P05979); assay: Inhibition of ovine COX-1 using [14C] arachidonic acid as substrate at 4 uM preincubated for 17 mins before substrate addition measured after 3 mins by thin-layer chromatographic analysis
# T1 sequence (whole entry): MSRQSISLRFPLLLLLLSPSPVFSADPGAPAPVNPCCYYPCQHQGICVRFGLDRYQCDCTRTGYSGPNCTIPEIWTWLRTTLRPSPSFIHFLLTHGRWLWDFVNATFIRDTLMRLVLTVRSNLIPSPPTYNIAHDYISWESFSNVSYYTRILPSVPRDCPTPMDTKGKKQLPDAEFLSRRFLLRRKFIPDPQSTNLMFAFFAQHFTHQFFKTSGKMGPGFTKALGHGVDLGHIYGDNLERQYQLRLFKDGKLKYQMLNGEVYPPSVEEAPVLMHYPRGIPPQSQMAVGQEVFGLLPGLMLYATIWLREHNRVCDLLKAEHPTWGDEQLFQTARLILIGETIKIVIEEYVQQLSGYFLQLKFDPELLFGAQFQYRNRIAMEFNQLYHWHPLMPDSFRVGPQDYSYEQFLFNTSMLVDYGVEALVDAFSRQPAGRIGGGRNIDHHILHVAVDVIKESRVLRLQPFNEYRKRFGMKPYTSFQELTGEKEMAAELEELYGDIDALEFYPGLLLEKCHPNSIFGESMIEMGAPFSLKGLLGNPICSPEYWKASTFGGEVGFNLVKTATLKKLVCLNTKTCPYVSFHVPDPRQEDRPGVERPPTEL
# Procedure, shortened: (§1)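 Purified ovine COX-1 or murine COX-2 preincubated with a single 4 μM inhibitor concentration for 17 min. […] Reaction quenched; radioactive products extracted and quantified. Mean ± SEM of two experiments.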
# [2] = molecular target: T2, Prostaglandin G/H synthase 2 (Mus musculus) (UniProt Q05769); assay: Inhibition of mouse COX-2 using [14C] arachidonic acid as substrate at 4 uM preincubated for 17 mins before substrate addition measured after 3 mins by thin-layer chromatographic analysis; procedure, shortened: as §1
# T2 sequence (whole entry): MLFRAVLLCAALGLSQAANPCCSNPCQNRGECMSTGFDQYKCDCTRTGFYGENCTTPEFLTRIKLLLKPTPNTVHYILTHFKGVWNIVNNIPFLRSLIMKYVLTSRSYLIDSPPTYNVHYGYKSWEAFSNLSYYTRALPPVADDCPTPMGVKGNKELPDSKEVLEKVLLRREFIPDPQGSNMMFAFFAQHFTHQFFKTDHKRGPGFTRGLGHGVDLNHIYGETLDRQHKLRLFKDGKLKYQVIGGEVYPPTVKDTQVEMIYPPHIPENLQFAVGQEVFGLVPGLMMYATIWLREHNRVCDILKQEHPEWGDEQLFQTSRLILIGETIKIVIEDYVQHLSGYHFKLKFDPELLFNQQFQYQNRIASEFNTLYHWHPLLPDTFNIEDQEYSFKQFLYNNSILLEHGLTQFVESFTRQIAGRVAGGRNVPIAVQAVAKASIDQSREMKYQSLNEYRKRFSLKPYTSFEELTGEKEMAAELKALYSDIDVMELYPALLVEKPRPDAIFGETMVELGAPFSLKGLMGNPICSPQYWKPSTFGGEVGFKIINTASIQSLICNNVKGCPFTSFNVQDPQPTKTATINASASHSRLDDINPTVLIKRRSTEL
SMILES,inhibition [1],inhibition [2]
O=C(O)CC1=C/C(=C\c2ccc(C(F)(F)F)cc2)c2ccc(F)cc21,81%,60%
C[S+]([O-])c1ccc(/C=C2\C=C(CC(=O)O)c3cc(F)ccc32)cc1 (stereo not given),27%,8.5%
CSc1ccc(/C=C2\C=C(CC(=O)NS(=O)(=O)c3ccc4ccccc4c3)c3cc(F)ccc32)cc1,74%,26%
O=C(O)CC1=C/C(=C\c2ccc(SC(F)(F)F)cc2)c2ccc(F)cc21,77%,35%
O=C(O)CC1=C/C(=C\c2ccc3cccnc3n2)c2ccc(F)cc21,14%,42%
COc1ccc(-c2cccc(/C=C3\C=C(CC(=O)O)c4cc(F)ccc43)n2)cc1,35%,56%
O=C(O)CC1=C/C(=C\c2cccc3cccnc23)c2ccc(F)cc21,51%,0%
Cc1ccc(/C=C2\C=C(CC(=O)O)c3cc(F)ccc32)cc1,52%,13%
CSc1ccc(/C=C2\C=C(CC(=O)NS(=O)(=O)c3ccc(Br)cc3)c3cc(F)ccc32)cc1,40%,30%
O=C(O)CC1=C/C(=C\c2ccc([S+]([O-])C(F)(F)F)cc2)c2ccc(F)cc21 (stereo not given),51%,15%
O=C(O)CC1=C/C(=C\c2cccc(-c3ccc4c(c3)OCO4)n2)c2ccc(F)cc21,59%,43%
CCOC(=O)C(C)C1=C/C(=C\c2ccc(-c3ccccc3)cc2)c2ccc(F)cc21 (stereo not given),30%,0%
O=C(O)CC1=C/C(=C\c2ccc3c(c2)Cc2ccccc2-3)c2ccc(F)cc21,70%,26%
CCOC(=O)C(C)(C)C1=C/C(=C\c2ccc(SC)cc2)c2ccc(F)cc21,43%,0%
CSc1ccc(/C=C2\C=C(CC(=O)NS(=O)(=O)c3ccc(C(F)(F)F)cc3)c3cc(F)ccc32)cc1,48%,19%
CCOC(=O)C(C)(C)C1=C/C(=C\c2cnc(-c3ccccc3)nc2C)c2ccc(F)cc21,25%,9%
O=C(O)CC1=C/C(=C\c2ccc(-c3ccc(C(F)(F)F)cc3)cc2)c2ccc(F)cc21,31%,15%
O=C(O)CC1=C/C(=C\c2ccc(F)c3ccccc23)c2ccc(F)cc21,61%,22%
CSc1ccc(/C=C2\C=C(CC(=O)NS(C)(=O)=O)c3cc(F)ccc32)cc1,21%,7%
CSc1ccc(/C=C2\C=C(CC(=O)NS(=O)(=O)c3ccc(C)cc3)c3cc(F)ccc32)cc1,55%,20%

SMILES,inhibition [1],inhibition [2]
O=C(O)CC1=C/C(=C\c2ccc(Br)cc2)c2ccc(F)cc21,73%,34%
O=C(O)CC1=C/C(=C\c2cccc3ccccc23)c2ccc(F)cc21,53%,7%
COc1ccc(S(=O)(=O)NC(=O)CC2=C/C(=C\c3ccc(SC)cc3)c3ccc(F)cc32)cc1,58%,8%
O=C(O)CC1=C/C(=C\c2cnc(-c3ccccc3)nc2)c2ccc(F)cc21,35%,8%
O=C(O)CC1=C/C(=C\c2ccc(C(=O)O)cc2)c2ccc(F)cc21,43%,0%
O=C(O)CC1=C/C(=C\c2ccc(-c3ccccc3)c(F)c2)c2ccc(F)cc21,44%,34%
O=C(O)CC1=C/C(=C\c2ccc(-c3ccc(F)cc3)cc2)c2ccc(F)cc21,33%,16%
CSc1ccc(/C=C2\C=C(CC(=O)NS(=O)(=O)c3ccc(C(C)C)cc3)c3cc(F)ccc32)cc1,45%,2%
CSc1ccc(-c2ccc(/C=C3\C=C(CC(=O)O)c4cc(F)ccc43)cc2)cc1,68%,18%
CSc1ccc(/C=C2\C=C(C(C)(C)C(=O)O)c3cc(F)ccc32)cc1,17%,16%
CSc1ccc(/C=C2\C=C(CC(=O)NS(=O)(=O)c3ccc(OC(F)(F)F)cc3)c3cc(F)ccc32)cc1,47%,32%
CCOC(=O)CC1=C/C(=C\c2ccc(SC)cc2)c2ccc(F)cc21,20%,0%
CSc1ccc(/C=C2\C=C(CC(=O)NS(=O)(=O)c3ccc(F)cc3)c3cc(F)ccc32)cc1,44%,20%
O=C(O)CC1=C/C(=C\c2ccc(-c3ccccc3)nc2)c2ccc(F)cc21,55%,5%
CC(C(=O)O)C1=C/C(=C\c2ccc(-c3ccccc3)cc2)c2ccc(F)cc21 (stereo not given),30%,inactive
Cc1nc(-c2ccccc2)ncc1/C=C1\C=C(CC(=O)O)c2cc(F)ccc21,19%,19%
CS(=O)(=O)c1ccc(-c2cccc(/C=C3\C=C(CC(=O)O)c4cc(F)ccc43)n2)cc1,13%,54%
O=C(O)CC1=C/C(=C\c2cnc(C3CCCCC3)nc2)c2ccc(F)cc21,45%,25%
CSc1ccc(/C=C2\C=C(CC(=O)NS(=O)(=O)c3ccccc3C)c3cc(F)ccc32)cc1,60%,36%
O=C(O)CC1=C/C(=C\c2ccccc2)c2ccc(F)cc21,74%,34%

SMILES,inhibition [1],inhibition [2]
C#Cc1ccc(/C=C2\C=C(CC(=O)O)c3cc(F)ccc32)cc1,62%,17%
COc1ccc2c(c1)C(CC(=O)O)=C/C2=C\c1ccc(-c2ccccc2)cc1,38%,2%
O=C(O)CC1=C/C(=C\c2cccc(-c3cccs3)n2)c2ccc(F)cc21,15%,28%
C#CCOc1ccc(/C=C2\C=C(CC(=O)O)c3cc(F)ccc32)cc1OCC,68%,20%
CCOC(=O)C(C)(C)C1=C/C(=C\c2cc(-c3ccc(C)cc3)on2)c2ccc(F)cc21,37%,0%
CCOC(=O)C(C)(C)C1=C/C(=C\c2ccc(-c3ccccc3)c(F)c2)c2ccc(F)cc21,40%,15%
CCOC(=O)C(C)(C)C1=C/C(=C\c2ccc3c(c2)Cc2ccccc2-3)c2ccc(F)cc21,34%,18%
O=C(O)CC1=C/C(=C\c2ccc3nccnc3c2)c2ccc(F)cc21,31%,29%
COc1ccc(/C=C2\C=C(CC(=O)O)c3cc(F)ccc32)cc1,62%,22%
CCOC(=O)C(C)(C)C1=C/C(=C\c2ccc(-c3ccc(F)cc3)cc2)c2ccc(F)cc21,10%,0%
O=C(O)CC1=C/C(=C\c2ccc(-c3ccc(F)nc3)cc2)c2ccc(F)cc21,27%,10%
CC(C)(C)Oc1ccc(/C=C2\C=C(CC(=O)O)c3cc(F)ccc32)cc1,17%,5%
O=C(O)CC1=C/C(=C\c2ccc3cccnc3c2)c2ccc(F)cc21,58%,16%
CCOC(=O)C(C)(C)C1=C/C(=C\c2cccc(-c3ccc(F)cc3)n2)c2ccc(F)cc21,24%,21%
CSc1ccc(/C=C2\C=C(CC(N)=O)c3cc(F)ccc32)cc1,21%,5%
O=C(O)CC1=C/C(=C\c2ccc(S(=O)(=O)C(F)(F)F)cc2)c2ccc(F)cc21,34%,16%
CCOC(=O)C(C)(C)C1=C/C(=C\c2ccc(-c3ccccc3)cc2)c2ccc(F)cc21,26%,2%
CCOC(=O)C(C)(C)C1=C/C(=C\c2cccc(-c3ccccc3)c2)c2ccc(F)cc21,24%,4%
O=C(CC1=C/C(=C\c2ccc(-c3ccccc3)cc2)c2ccc(F)cc21)NS(=O)(=O)C(F)(F)F,99%,15%
CSc1ccc(/C=C2\C=C(CC(=O)OC(C)C)c3cc(F)ccc32)cc1,27%,0%
